Test results: ChEMBL document CHEMBL1138477, “8-(4-Methoxyphenyl)pyrazolo[1,5-a]-1,3,5-triazines: selective and centrally active corticotropin-releasing factor receptor-1 (CRF1) antagonists” (J Med Chem, 2009)
The source made the active and inactive calls.

Assays:
Rattus norvegicus [1] = assay: Toxicity in Sprague-Dawley rat assessed as total distance traveled at 30 mg/kg, po after 1 hr by open-field locomotor activity test; type: organism-based; set-up: dose 30 mg/kg, route oral; conditions: in vivo
In short: (§1)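 Male Sprague-Dawley rats received a single oral gavage dose of 30 mg/kg (free base weight) in 0.5% methocel–Tween-80 (99:1) or vehicle alone. Behaviour was assessed 1 h postdose, as time on the rotorod in seconds for the rotorod test and total distance travelled in cm for open-field locomotor activity. Values are mean ± SEM, n = 8 per group.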

Rattus norvegicus [2] = assay: Toxicity in Sprague-Dawley rat assessed as time spent on rotarod at 30 mg/kg, po after 1 hr by rotarod test; type: organism-based; set-up: dose 30 mg/kg, route oral; conditions: in vivo; in short: as §1
[3] = biological target: T1, Corticotropin-releasing factor receptor 1 (Rattus norvegicus, UniProt P35353); assay: Displacement of [125I]Tyr0-ovine CRF from CRF1 receptor in rat cortical membrane by gamma counting; type: cell membranes
T1 sequence (P35353 whole entry): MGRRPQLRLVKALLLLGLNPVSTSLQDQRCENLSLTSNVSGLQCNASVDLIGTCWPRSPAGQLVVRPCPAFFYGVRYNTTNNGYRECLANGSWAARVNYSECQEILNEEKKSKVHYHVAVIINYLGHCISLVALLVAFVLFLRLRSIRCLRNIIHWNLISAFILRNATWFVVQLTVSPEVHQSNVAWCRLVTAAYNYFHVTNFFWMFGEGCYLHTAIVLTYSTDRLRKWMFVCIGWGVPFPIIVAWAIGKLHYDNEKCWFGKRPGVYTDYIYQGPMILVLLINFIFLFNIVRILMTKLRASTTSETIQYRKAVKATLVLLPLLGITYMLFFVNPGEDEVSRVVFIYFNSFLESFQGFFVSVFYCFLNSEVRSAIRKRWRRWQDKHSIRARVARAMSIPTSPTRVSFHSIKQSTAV
In short: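 Inhibition of 125I-Tyr0-ovine-CRF binding to rat cortical membranes measured across dilutions of test drug; IC50 derived by iterative curve fitting.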

Canis familiaris [4] = assay: Ex vivo displacement of [125I]Tyr0-ovine CRF from CRF1 receptor in dog at 5 mg/kg, po measured in plasma after 2 hrs; type: functional; conditions: Canis lupus familiaris
In short: (§2)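 Beagle dogs given 5 mg/kg po (free base), in Labrafil or Tween-80/0.5% methylcellulose 1:99; plasma drawn 2 and 10 h postdose, diluted 10-fold in binding buffer, and tested for inhibition of 125I-Tyr0-ovine-CRF binding to rat receptors; mean ± SD, n = 3.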

Canis familiaris [5] = assay: Ex vivo displacement of [125I]Tyr0-ovine CRF from CRF1 receptor in dog at 5 mg/kg, po measured in plasma after 10 hrs; type: functional; conditions: Canis lupus familiaris; in short: as §2
[6] = biological target: T2, Corticotropin-releasing factor receptor 1 (Homo sapiens, UniProt P34998); assay: Binding affinity to CRF1 receptor in human IMR32 cells; type: cell-based, IMR-32
T2 sequence (P34998 whole entry): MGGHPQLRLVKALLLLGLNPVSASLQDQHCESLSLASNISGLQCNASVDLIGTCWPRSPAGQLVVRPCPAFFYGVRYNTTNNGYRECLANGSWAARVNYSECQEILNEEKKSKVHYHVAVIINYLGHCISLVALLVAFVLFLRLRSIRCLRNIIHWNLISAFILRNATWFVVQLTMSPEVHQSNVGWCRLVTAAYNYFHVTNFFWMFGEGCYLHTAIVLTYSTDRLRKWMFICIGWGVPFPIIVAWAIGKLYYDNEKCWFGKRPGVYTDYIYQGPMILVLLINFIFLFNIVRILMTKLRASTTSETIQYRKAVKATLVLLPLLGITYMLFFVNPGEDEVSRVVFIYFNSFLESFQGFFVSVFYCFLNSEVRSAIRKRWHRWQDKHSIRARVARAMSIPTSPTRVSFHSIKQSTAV

[7] = biological target: T1, Corticotropin-releasing factor receptor 1; assay: Antagonist activity at CRF1 receptor in rat brain homogenates assessed as inhibition of CRF-stimulted cAMP production; type: functional, tissue-based
In short: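 Rat cortical homogenate (0.8 mg original wet weight tissue) incubated 10 min at 37 °C in 100 mM Tris-HCl pH 7.4, 10 mM MgCl2, 0.4 mM EGTA, 0.1% BSA, 1 mM IBMX, creatine phosphate/phosphocreatine kinase, 100 nM ovine-CRF; started with 1 mM ATP/[32P]ATP; [32P]cAMP separated on Dowex and alumina columns, [3H]cAMP recovery marker; n = 3.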

Rattus norvegicus [8] = assay: Anxiolytic-like activity in Sprague-Dawley rat assessed as increase in time spent in open arms at 18 mg/kg, po measured after 1 hr by elevated plus maze test; type: functional, organism-based; set-up: dose 18 mg/kg
In short: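 Group-housed male Sprague-Dawley rats (180-300 g) dosed po in 0.25% Methocel 1 h before elevated plus maze; arm entry defined as all four paws in arm; percent time in open arms scored; test doses 1.0, 3.0, 10, 30 mg/kg; positive control at 18 mg/kg; n = 13-15/dose; mean ± SEM, ANOVA then Fisher's LSD.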

Rattus norvegicus [9] = assay: Anxiolytic-like activity in Sprague-Dawley rat assessed as decrease in latency to exit dark chamber at 10 mg/kg, po measured after 1 hr by defensive withdrawal test relative to control; type: functional; set-up: scale not given: the % may be the effect or the level left
In short: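 Male Sprague-Dawley rats (180-300 g), individually housed; open field with cylindrical dark chamber; oral dosing in 0.25% Methocel 1 h before a 15 min session scored blind via video; latency to place all four paws in open field recorded, maximum 900 s; test doses 1.0, 3.0, 10, 30 mg/kg; positive control at 10 mg/kg; n = 12/dose; Kruskal-Wallis then Mann-Whitney U.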

Row | Molecule | IC50 [3] [nM] | other results
1 | CNC1=Nc2ccc(Cl)cc2C(c2ccccc2)=[N+]([O-])C1 [CHLORDIAZEPOXIDE] | – | Activity (Rattus norvegicus [1]): 2249 cm; Time (Rattus norvegicus [2]): 121 s
2 | COCC(COC)Nc1nc(C)nc2c(-c3ccc(OC)cc3C)c(C)nn12 | 9.7 | –
3 | COCCN(CCOC)c1nc(C)nc2c(-c3cc(OC)c(OC)cc3Br)c(C)nn12 | 4.99 | –
4 | CC[C@H](C)Nc1nc(C)nc2c(-c3c(C)cc(OC)cc3OC)c(C)nn12 | 2.9 | inhibition in vivo at 5 mg/kg (Canis familiaris [4]): 72%; inhibition in vivo at 5 mg/kg (Canis familiaris [5]): 74%
5 | CCN(CC)c1nc(C)nc2c(-c3cc(F)c(OC)cc3Cl)c(C)nn12 | 1.64 | –
6 | COc1ccc(-c2c(C)nn3c(N(CCC#N)C4CC4)nc(C)nc23)c(C)c1 | 1.88 | –
7 | CCC(CC)Nc1nc(C)nc2c(-c3ccc(OC)c(C)c3C)c(C)nn12 | 11.3 | –
8 | COCCN(CCOC)c1nc(C)nc2c(-c3cc(OC)c(OC)cc3C)c(C)nn12 | 13.7 | –
9 | CCCN(CCC#N)c1nc(C)nc2c(-c3ccc(OC)cc3C)c(C)nn12 | 2.16 | –
10 | CCC(CC)Nc1nc(C)nc2c(-c3cc(OC)c(OC)cc3Br)c(C)nn12 | 6.08 | –
11 | CCC(CC)Nc1nc(C)nc2c(-c3cc(F)c(OC)cc3C)c(C)nn12 | 1.9 | inhibition in vivo at 5 mg/kg (Canis familiaris [4]): 81%; inhibition in vivo at 5 mg/kg (Canis familiaris [5]): 25%
12 | CCCCN(CC)c1nc(C)nc2c(-c3c(C)cc(OC)cc3OC)c(C)nn12 | 1.72 | –
13 | C=CCN(C)c1nc(C)nc2c(-c3c(C)cc(OC)cc3OC)c(C)nn12 | 4.92 | –
14 | H-DLTFHLLREMLEMAKAEQEAEQAALNRLLLEEA-NH2 | 1.24 | IC50 [6]: 2 nM; IC50 [7]: 264 nM
15 | CCCCN(CC)c1nc(C)nc2c(-c3ccc(OC)cc3C)c(C)nn12 | 2.3 | –
16 | COCCN(CCOC)c1nc(C)nc2c(-c3cc(F)c(OC)cc3Cl)c(C)nn12 | 1.18 | –
17 | CCCCN(CC)c1nc(C)nc2c(-c3c(C)cc(OC)cc3C)c(C)nn12 | 4.22 | –
18 | COc1ccc(-c2c(C)nn3c(NC4CCC4)nc(C)nc23)c(C)c1 | 24.6 | –
19 | CCCC(C)Nc1nc(C)nc2c(-c3c(C)cc(OC)cc3OC)c(C)nn12 (centres undefined) | 2.14 | –
20 | CCOCC(COCC)Nc1nc(C)nc2c(-c3ccc(OC)cc3C)c(C)nn12 | 19.3 | –
21 | CCC(CC)Nc1nc(C)nc2c(-c3ccc(OC)cc3)c(C)nn12 | 3.8 | –

Row | Molecule | IC50 [3] [nM] | other results
22 | COCCN(CC1CC1)c1nc(C)nc2c(-c3c(C)cc(OC)cc3OC)c(C)nn12 | 1.8 | –
23 | CCCN(CCC)c1nc(C)nc2c(-c3ccc(OC)cc3C)c(C)nn12 | 2.58 | –
24 | CCCN(CCC)c1nc(C)nc2c(-c3c(C)cc(OC)cc3OC)c(C)nn12 | 3.72 | –
25 | CCN(CC)c1nc(C)nc2c(-c3ccc(OC)c(C)c3C)c(C)nn12 | 38.6 | –
26 | CCC1CCCCN1c1nc(C)nc2c(-c3c(C)cc(OC)cc3OC)c(C)nn12 (centres undefined) | 3.26 | –
27 | COc1ccc(-c2c(C)nn3c(N4CCCC4)nc(C)nc23)c(C)c1 | 80.7 | –
28 | CCN(CC)c1nc(C)nc2c(-c3c(C)cc(OC)cc3OC)c(C)nn12 | 1.2 | inhibition in vivo at 5 mg/kg (Canis familiaris [4]): 56%; inhibition in vivo at 5 mg/kg (Canis familiaris [5]): 30%
29 | COCCN(CCOC)c1nc(C)nc2c(-c3ccc(OC)cc3)c(C)nn12 | 11.5 | –
30 | COCCN(CCOC)c1nc(C)nc2c(-c3cc(OC)c(OC)cc3Cl)c(C)nn12 | 8 | –
31 | COCCN(CCOC)c1nc(C)nc2c(-c3c(C)cc(OC)cc3C)c(C)nn12 | 2.74 | –
32 | COCCN(CCOC)c1nc(C)nc2c(-c3c(C)cc(OC)cc3OC)c(C)nn12 | 7.96 | –
33 | COc1cc(C)c(-c2c(C)nn3c(NC4CCC4)nc(C)nc23)c(OC)c1 | 17.4 | inhibition in vivo at 5 mg/kg (Canis familiaris [4]): 52%; inhibition in vivo at 5 mg/kg (Canis familiaris [5]): 46%
34 | CCC(CC)Nc1nc(C)nc2c(-c3c(C)cc(OC)cc3OC)c(C)nn12 | 5 | inhibition in vivo at 5 mg/kg (Canis familiaris [4]): 80%; inhibition in vivo at 5 mg/kg (Canis familiaris [5]): 56%
35 | CCN(CCOC)c1nc(C)nc2c(-c3c(C)cc(OC)cc3OC)c(C)nn12 | 1.78 | inhibition in vivo at 5 mg/kg (Canis familiaris [4]): 86%; inhibition in vivo at 5 mg/kg (Canis familiaris [5]): 54%
36 | CCN(CCC#N)c1nc(C)nc2c(-c3c(C)cc(OC)cc3OC)c(C)nn12 | 2.48 | –
37 | C=CCN(CC=C)c1nc(C)nc2c(-c3c(C)cc(OC)cc3OC)c(C)nn12 | 1 | –
38 | CCCN(C)c1nc(C)nc2c(-c3c(C)cc(OC)cc3OC)c(C)nn12 | 6.48 | –
39 | CCCN(CC1CC1)c1nc(C)nc2c(-c3ccc(OC)cc3C)c(C)nn12 | 1.96 | –
40 | CCN(CC)c1nc(C)nc2c(-c3cc(OC)c(OC)cc3Br)c(C)nn12 | 4.06 | –
41 | CCN(CC)c1nc(C)nc2c(-c3ccc(OC)cc3C)c(C)nn12 | 6.08 | –
42 | COCC(COC)Nc1nc(C)nc2c(-c3ccc(Cl)cc3Cl)c(C)nn12 | 4.2 | Activity (Rattus norvegicus [8]): Active; Activity (Rattus norvegicus [9]): 52%
